Consider four compounds from ChEMBL document CHEMBL1124943, “Alkylation of DNA by C-10 of 2,7-diaminomitosene” (1990).

Common to all, as to format: functional
For test [1], the system named is Nucleic Acid. As to the kind of experiment: Ability to […] breaks induced by ionozing radiation on exposure for 1 hr at a concentration of 100 ug/mL. Summed up: (§1)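 Murine L-1210 cells were prelabelled with [2-14C]thymidine (2.0 μCi) for 4 doublings (48 h), then chased 24 h in unlabelled medium. They were exposed 1 h at 37 °C, washed twice at 4 °C, and 10^6 cells were lysed on PVC filters (SDS/glycine/EDTA, pH 10.0). Lysates were digested 1 h with proteinase K (0.5 mg/mL), then alkaline-eluted (pH 12.1) for 15 h. First-order elution rates were converted to rad equivalents against ionizing-radiation standards. Values are the mean of three determinations, or duplicates where marked.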

Test [2] concerns Nucleic Acid. The test is described as follows: Ability to […] breaks induced by ionozing radiation on exposure for 1 hr at a concentration of 10 ug/mL. The essentials: as §1
Test [3] relates to L1210. As to the kind of experiment: Survival of L-1210 leukemia cells upon exposure to the compound for 1 hr at a concentration of 100ug/mL, measured in colony forming units. The following applies: Mus musculus, L1210, 1 h; read-out: Survival.
The test system of test [4] is L1210. The test is described as follows: Survival of L-1210 leukemia cells upon exposure to the compound for 1 hr at a concentration of 10ug/mL, measured in colony forming units. Particulars: Mus musculus, L1210, 1 h; read-out: Survival.
The subject of test [5] is L1210. The test is described as follows: Survival of L-1210 leukemia cells upon exposure to the compound for 1 hr at a concentration of 50ug/mL, measured in colony forming units. Particulars: Mus musculus, L1210, 1 h; read-out: Survival.
For test [6], the system named is Nucleic Acid. The test is described as follows: Ability to […] breaks induced by ionozing radiation on exposure for 1 hr at a concentration of 50 ug/mL. Summed up: as §1
For test [7], the system named is L1210. The test is described as follows: Survival of L-1210 leukemia cells upon exposure to the compound for 1 hr at a concentration of 1ug/mL, measured in colony forming units. The following applies: Mus musculus, L1210, 1 h; read-out: Survival.
The subject of test [8] is L1210. As to the kind of experiment: Survival of L-1210 leukemia cells upon exposure to the compound for 1 hr at a concentration of 500ug/mL, measured in colony forming units. Particulars: Mus musculus, L1210, 1 h; read-out: Survival.
Test [9] deals with Nucleic Acid. As to the kind of experiment: Ability to […] breaks induced by ionozing radiation on exposure for 1 hr at a concentration of 250 ug/mL. Summed up:
as §1

The test system of test [10] is Nucleic Acid. The test is described as follows: Ability to […] breaks induced by ionozing radiation on exposure for 1 hr at a concentration of 500 ug/mL. Summed up: as §1
Test [11] concerns L1210. As to the kind of experiment: Survival of L-1210 leukemia cells upon exposure to the compound for 1 hr at a concentration of 250ug/mL, measured in colony forming units. Particulars: Mus musculus, L1210, 1 h; read-out: Survival.
The mark [12] stands for this setting: tested as the 18O-labelled form.

For `COS(C)(=O)=O` [METHANESULFONIC ACID METHYL ESTER], the DNA single strand breaks in the test on Nucleic Acid [1] was found to be 2150 rad equiv; in the test on Nucleic Acid [2], 583 rad equiv; in the test with Nucleic Acid [6] it was 935 rad equiv. Also, the viability at 100 µg/mL with L1210 [3] was 0.2%. In the test on L1210 [4], the viability at 10 µg/mL stood at 100%. Besides, the viability at 50 µg/mL with L1210 [5] was determined as 32%.

For `CC1=C(N)C(=O)c2c(COC(N)=O)c3n(c2C1=O)CC(N)C3[18OH]` (stereo not given), the viability at 100 µg/mL in the test with L1210 [3] was found to be 0%. Also, in the test with L1210 [4], the viability at 10 µg/mL worked out at 81%. The viability at 1 µg/mL in the test on L1210 [7] came out at 100%. The viability at 500 µg/mL with L1210 [8] came out at 0%. Also, the viability at 50 µg/mL in the test with L1210 [5] amounted to 2%.

With `CC1=C(N)C(=O)c2c(COC(N)=O)c3n(c2C1=O)CC(N)C3` (stereo not given), the DNA single strand breaks in the test with Nucleic Acid [1] was found to be 320 rad equiv; in the test on Nucleic Acid [2], 0 rad equiv; with Nucleic Acid [9], 470 rad equiv; in the test with Nucleic Acid [10], 535 rad equiv; with Nucleic Acid [6], 110 rad equiv. In addition, the viability at 100 µg/mL with L1210 [3] turned out to be 8%. Also, the viability at 10 µg/mL in the test on L1210 [4] stood at 100%. Besides, the viability at 250 µg/mL with L1210 [11] turned out to be 0.9%. In the test on L1210 [8], the viability at 500 µg/mL is 0%. The viability at 50 µg/mL in the test with L1210 [5] was found to be 43%.

For `CC1=C(N)C(=O)c2c(COC(N)=O)c3n(c2C1=O)CC(N)C3O` (stereo not given), the DNA single strand breaks was found to be 50 rad equiv in the test on Nucleic Acid [1] (setting [12]), 0 rad equiv in the test on Nucleic Acid [2] (setting [12]), 395 rad equiv in the test on Nucleic Acid [10] (setting [12]) and 0 rad equiv with Nucleic Acid [6] (setting [12]).
